# Reference: ChEMBL document CHEMBL4373657, “Derivatives of a new heterocyclic system - pyrano[3,4-c][1,2,4]triazolo[4,3-a]pyridines: synthesis, docking analysis and neurotropic activity” (Medchemcomm, 2019)
# Active and inactive are the calls of the source. No cut-off for these calls is given here.
# What was measured:
# [1] = test system: Mus musculus; test: Anticonvulsant activity in ip dosed mouse assessed as reduction in PTZ-induced clonic seizures administered 45 mins before PTZ stimulation; assay type: functional
# Method in brief: (§1)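 Outbred mice (18–22 g), 8 per dose. Compounds given i.p. at 10–100 mg kg–1 as a carboxymethylcellulose/Tween-80 suspension, 45 min before s.c. pentylenetetrazole 90 mg kg–1; controls received emulsifier. Endpoint was prevention of clonic seizures. ED50 was derived by Litchfield–Wilcoxon probit analysis.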
# [2] = test system: Mus musculus; test: Anticonvulsant activity in mouse assessed as proportion of animals displaying reduction in PTZ-induced clonic seizures at 50 mg/kg, ip administered 45 mins before PTZ stimulation relative to control; assay type: functional; design: scale not given: the % may be the effect or the level left; method in brief: as §1
# [3] = test system: Mus musculus; test: Anticonvulsant activity in mouse assessed as reduction in PTZ-induced clonic seizures at 25 mg/kg, ip administered 45 mins before PTZ stimulation; assay type: functional, organism-based; method in brief: as §1
# [4] = Neurotoxicity in ip dosed mouse assessed as myorelaxation measured for 2 mins by rotarod test; assay type: toxicity, organism-based; conditions: in vivo
# Method in brief: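 Mice were placed on a corrugated rubber-coated metal rod rotating at 5 rpm, and the number staying on for 2 min was counted. TD50 was derived by Litchfield–Wilcoxon probit analysis.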
# [5] = Neurotoxicity in ip dosed mouse assessed as maximum tolerated dose by rotarod test; assay type: toxicity, organism-based; conditions: in vivo
# Method in brief: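 Mice given compounds i.p. at […] to 1800 mg/kg to establish the maximal tolerated dose.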
# [6] = Protection index, ratio of TD50 for neurotoxicity in ip dosed mouse to ED50 for anticonvulsant activity in ip dosed mouse; assay type: toxicity, organism-based; conditions: in vivo, read-out: Ratio TD50/ED50
# [7] = test system: Mus musculus; test: Anticonvulsant activity in mouse assessed as MES-induced […] seizures at 10 to 100 mg/kg, ip administered 45 mins before electrical stimulation; assay type: functional, organism-based
# [8] = test system: Mus musculus; test: Anticonvulsant activity in mouse assessed as MES-induced tonic seizures at 10 to 100 mg/kg, ip administered 45 mins before electrical stimulation; assay type: functional, organism-based
# Method in brief: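 Mice, 8 per dose. Compounds given i.p. at 10, 25, 50, 75 or 100 mg kg–1 in carboxymethylcellulose/Tween-80 suspension, 45 min before maximal electroshock (50 mA, 0.2 s, 50 imp s–1); controls received emulsifier. Endpoint was prevention of the tonic-extensor phase.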
# [9] = Neurotoxicity in mouse assessed as motor coordination at 50 to 100 mg/kg, ip by rotarod test; assay type: toxicity, organism-based; conditions: in vivo
# Method in brief: (§2)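 Mice dosed i.p. at 50–100 mg kg–1; reference drugs given at effective anticonvulsant doses. Mice were placed on a corrugated rubber-coated metal rod rotating at 5 rpm, and the number staying on for 2 min was counted. TD50 was derived by Litchfield–Wilcoxon probit analysis.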
# [10] = test system: Rattus norvegicus; test: Antianxiety activity in Wistar rat assessed as horizontal movement of animals at 50 mg/kg, ip measured for 5 mins by open field test; assay type: functional, organism-based
# Method in brief: (§3)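 Male Wistar rats (120–140 g), n = 8 per compound, control and reference. Single i.p. dose of 50 mg kg–1 as a suspension in methylcarboxycellulose with Tween-80; controls received emulsifier. Daytime, natural light. Over 5 min, horizontal movements, rearings (vertical movements) and cell sniffings were counted.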
# [11] = test system: Rattus norvegicus; test: Antianxiety activity in Wistar rat assessed as vertical movement of animals at 50 mg/kg, ip measured for 5 mins by open field test; assay type: functional, organism-based; method in brief: as §3
# [12] = test system: Mus musculus; test: Antianxiety activity in mouse assessed as time spent in closed arms at 50 mg/kg, ip measured for 5 mins by elevated plus maze test (reference value: 278.2 secs); assay type: functional
# [13] = test system: Rattus norvegicus; test: Antianxiety activity in Wistar rat assessed as increase in number of sniffing cell examinations at 50 mg/kg, ip measured for 5 mins by open field test; assay type: functional, organism-based; method in brief: as §3
# [14] = test system: Mus musculus; test: Sedative activity in mouse assessed as time spent in center at 50 mg/kg, ip measured for 5 mins by elevated plus maze test (reference value: 21.8 secs); assay type: functional
# [15] = test system: Mus musculus; test: Antianxiety activity in mouse assessed as increase in time spent in open arms at 50 mg/kg, ip measured for 5 mins by elevated plus maze test; assay type: functional
# [16] = test system: Mus musculus; test: Antidepressant activity in mouse assessed as latent period of first immobilization at 5 mg/kg, ip measured for 6 mins by forced swimming test (reference value: 92 secs); assay type: functional
# Method in brief: (§4)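 Each mouse swam in a glass container (22 cm high, 14 cm diameter) one-third filled with water, under natural light. Over 6 min, latency to first immobilization, total immobilization time and total active swimming time were recorded.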
# [17] = test system: Mus musculus; test: Antidepressant activity in mouse assessed as total time of immobilization at 5 mg/kg, ip measured for 6 mins by forced swimming test (reference value: 81 secs); assay type: functional; method in brief: as §4
# [18] = test system: Mus musculus; test: Antidepressant activity in mouse assessed as total time of active swimming at 5 mg/kg, ip measured for 6 mins by forced swimming test (reference value: 282 secs); assay type: functional; method in brief: as §4
# [19] = Neurotoxicity in mouse assessed as myorelaxation at 50 to 100 mg/kg, ip measured for 2 mins by rotarod test; assay type: toxicity, organism-based; conditions: in vivo; method in brief: as §2
# [20] = test system: Rattus norvegicus; test: Antianxiety activity in Wistar rat assessed as increase in number of sniffing cell examinations at 2 mg/kg, ip measured for 5 mins by open field test; assay type: functional, organism-based
# Method in brief: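 Male Wistar rats (120–140 g), 8 per group, dosed i.p. as suspension in carboxymethylcellulose with Tween-80; controls given emulsifier. Horizontal movements, rearings and sniffing of cells counted over 5 min in daylight with natural light.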
# [21] = test system: Mus musculus; test: Antianxiety activity in mouse assessed as time spent in closed arms at 2 mg/kg, ip measured for 5 mins by elevated plus maze test (reference value: 278.2 secs); assay type: functional
# Method in brief: (§5)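 Mice placed at the junction of a raised cruciform maze (two open, two closed opposed arms) facing an open arm. Entries into and time spent in each arm and the centre recorded for 5 min by video tracking and an observer. Compound given i.p. beforehand; controls given emulsifier; P ≤ 0.05.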
# [22] = test system: Mus musculus; test: Sedative activity in mouse assessed as time spent in center at 2 mg/kg, ip measured for 5 mins by elevated plus maze test (reference value: 21.8 secs); assay type: functional; method in brief: as §5
# [23] = test system: Mus musculus; test: Antianxiety activity in mouse assessed as increase in time spent in open arms at 2 mg/kg, ip measured for 5 mins by elevated plus maze test; assay type: functional; method in brief: as §5
# [24] = test system: Mus musculus; test: Antidepressant activity in mouse assessed as latent period of first immobilization at 2 mg/kg, ip measured for 6 mins by forced swimming test (reference value: 92 secs); assay type: functional
# Method in brief: (§6)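 Mice swum in a glass cylinder (height 22 cm, diameter 14 cm) one-third filled with water, under natural light. Latency to first immobility, total immobility and total active swimming recorded over 6 min after i.p. dosing; controls given emulsifier.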
# [25] = test system: Mus musculus; test: Antidepressant activity in mouse assessed as total time of immobilization at 2 mg/kg, ip measured for 6 mins by forced swimming test (reference value: 81 secs); assay type: functional; method in brief: as §6
# [26] = test system: Mus musculus; test: Antidepressant activity in mouse assessed as total time of active swimming at 2 mg/kg, ip measured for 6 mins by forced swimming test (reference value: 282 secs); assay type: functional; method in brief: as §6
# [27] = test system: Mus musculus; test: Anticonvulsant activity in mouse assessed as proportion of animals displaying reduction in PTZ-induced clonic seizures at 200 mg/kg, ip administered 45 mins before PTZ stimulation relative to control; assay type: functional; design: scale not given: the % may be the effect or the level left
# [28] = Neurotoxicity in mouse assessed as myorelaxation at 100 to 200 mg/kg, ip measured for 2 mins by rotarod test; assay type: toxicity, organism-based; conditions: in vivo
# Method in brief: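 Mice placed on a rubber-coated metal rod rotating at 5 rpm, dosed i.p. Count of animals able to stay on the rod for 2 min. TD50 derived by Litchfield–Wilcoxon probit analysis. Reference drugs given at effective anticonvulsant doses.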
compound,measurement,setting,value
Cc1ccc(Nc2c(C#N)c3c(c4nnc(SCC(=O)N(c5ccccc5)c5ccccc5)n24)COC(C)(C)C3)cc1,ED50,[1],45 mg/kg
same,Activity,[2],60%
same,anticonvulsant activity (active/inactive),[3],Active
same,TD50 at 2 min,[4],610 mg/kg
same,MTD,[5],1750 mg/kg
same,selectivity ratio,[6],13.5
same,Activity,[7],inactive
same,Activity,[8],inactive
same,Activity,[9],Non-Toxic
same,Activity,[10],inactive
same,Activity,[11],inactive
same,Time,[12],242 s
same,Activity,[13],Active
same,Time,[14],58 s
same,Time,[15],6.2 s
same,Time,[16],129 s
same,Time,[17],106 s
same,Time,[18],254 s
same,Activity,[19],Non-Toxic
CN1C(=O)CN=C(c2ccccc2)c2cc(Cl)ccc21 [DIAZEPAM],ED50,[1],0.5 mg/kg
same,MTD,[5],200 mg/kg
same,Activity,[7],inactive
same,Activity,[8],inactive
same,Activity,[20],Active
same,Time,[21],257.5 s
same,Time,[22],42.5 s
same,Time,[23],57 s
same,Time,[24],174 s
same,Time,[25],24 s
same,Time,[26],336 s
CCC1(C)CC(=O)NC1=O (stereo not given) [ETHOSUXIMIDE],Activity,[27],60%
same,MTD,[5],1000 mg/kg
same,Activity,[7],inactive
same,Activity,[8],inactive
same,Activity,[28],Non-Toxic
